ChEMBL document CHEMBL1124291, “New actinomycin D analogues as superior chemotherapeutic agents against primary and advanced colon tumors and colon xenografts in nude mice” (J Med Chem, 1988)

What was measured:
Rattus norvegicus [1] = species: Rattus norvegicus; experiment: Percent of the tissue bound conjugates isolated from incubation mixture containing rat microsomes; format: functional
Procedure, shortened: (§1)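 Tritiated analogues were incubated with two systems. (T) sonicated P388 cell homogenates, 37 °C for 16 h. (M) liver microsomes from phenobarbital-induced rats, 6 h with an NADPH-generating system (glucose-6-phosphate dehydrogenase plus glucose 6-phosphate). Metabolites and water-soluble conjugates were isolated, separated by HPLC and expressed as percentages.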

Rattus norvegicus [2] = species: Rattus norvegicus; experiment: The formation of adrenochrome from epinephrine in the presence of SOD(super oxide dismutase); + denotes ' Inhibited'; format: functional
Procedure, shortened: (§2)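 Drug-stimulated superoxide generation with rat liver microsomal enzymes and NADPH as cofactor. NADPH oxidation was read at 340 nm. Adrenochrome formed from epinephrine was read at 480 nm, with or without superoxide dismutase. % stimulation = [(drug-stimulated rate − basal rate)/basal rate] × 100. Values are mean ± standard error of triplicate analyses.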

pBR322 plasmid DNA = experiment: DNA-cleaving ability expressed as % of closed circular pBR322 DNA cleaved […]
B16 [3] = experiment: In vivo antitumor activity against B16 melanoma cells at a optimal dose measured as %ILS (%increase life span); format: functional, Mus musculus
Procedure, shortened: (§3)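 BDF1 mice in groups of nine were implanted ip on day 0 with 0.2 mL of 1:5 (w/v) B16 melanoma brei; drugs were given ip. Survival is reported as median survival time in days with range, and as %ILS, with survivors counted on day 65 out of total injected.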

Rattus norvegicus [4] = species: Rattus norvegicus; experiment: Percent of the uncoverted isolated from incubation mixture containing trat microsomes,; format: functional; procedure, shortened: as §1
Rattus norvegicus [5] = species: Rattus norvegicus; experiment: DNA-cleaving ability expressed as % of closed circular pBR322 DNA cleaved at 100 uM conc 100 uM; format: functional
Procedure, shortened: (§4)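 pBR322 DNA (200 μM nucleotides) in 10 mM Tris·HCl pH 7.8 and 50 mM NaCl, with 4 mM Na₂S₂O₄ and 100 μM FeCl₂. Incubated with drug for 1 h at 20 °C, kept air-saturated. Supercoiled and open-circular forms were separated by agarose gel electrophoresis, stained with ethidium bromide and quantitated by densitometry. % cleaved was calculated from the open- and closed-circular amounts.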

Rattus norvegicus [6] = species: Rattus norvegicus; experiment: Stimulation of NADPH oxidation in the presence of rat liver microsomes; format: functional; procedure, shortened: as §2
Rattus norvegicus [7] = species: Rattus norvegicus; experiment: Percent of the protein conjugates isolated from incubation mixture containing rat micro somes; format: functional; procedure, shortened: as §1
B16 [8] = experiment: In vivo antitumor activity against B16 melanoma cells at dose 300 ug/Kg /inj measured as Mean survival time (MST); format: functional, Mus musculus; procedure, shortened: as §3
MC-38 [9] = experiment: Activity against advanced carcinoma C38 tumor in CDF1 mice at dose 1.20 mg/kg measured as % inhibition of tumor; format: functional; conditions: Mus musculus
Rattus norvegicus [10] = species: Rattus norvegicus; experiment: Percent of the unidentified metabolites isolated from incubation mixture containing rat micro somes; format: functional; procedure, shortened: as §1
MC-38 [11] = experiment: Activity against advanced carcinoma C38 tumor in CDF1 Mice at dose 0.30 mg/kg measured as % inhibition of tumor; format: functional; conditions: Mus musculus
P388 [12] = experiment: Antitumor activity in P388/S(AMD sensitive) in male BDF1 mice measured as optimal dose at dose 0.3-1.8 mg/kg
P388 (Mus musculus) [13] = experiment: Percent of the uncoverted isolated from incubation mixture containing tumor cell homogenate(T)
MC-38 [14] = experiment: Number of toxic deaths/number of mice in a group of non tumored mice treated in parallel with the tumor-bearing mice and observed for 100 days at a dose of 1.20 mg/ Kg; value given as 4/9; format: toxicity; conditions: mouse, in vivo, 1.2 mg/kg, 2400 h
Procedure, shortened: (§5)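 Non-tumored CDF1 mice were treated in parallel with colon 38 tumor-bearing mice: iv injections on days 1, 5 and 9, groups of nine. Deaths were counted over 100 days of observation and reported as toxic deaths / mice in group.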

MC-38 [15] = experiment: Number of toxic deaths/number of mice in a group of non tumored mice treated in parallel with the tumor-bearing mice and observed for 100 days at a dose of 0.30 mg/ kg; value given as 0/9; format: functional, Mus musculus; procedure, shortened: as §5
[16] = DNA-cleaving ability expressed as % of closed circular pBR322 DNA cleaved at 10 uM conc 10 uM
P388 [17] = experiment: 50% inhibition of incorporation of precursor [3H]thymidine into DNA P388 cell lines; format: functional, cell-based; conditions: Mus musculus, P388, 2 h
MC-38 [18] = experiment: Activity against advanced carcinoma C38 tumor in CDF1 Mice at dose 0.60 mg/kg measured as % inhibition of tumor; format: functional; conditions: Mus musculus
P388 (Mus musculus) [19] = experiment: Percent of the tissue bound conjugates isolated from incubation mixture containing tumor cell homogenate(T)
P388 [20] = experiment: 50% inhibition of incorporation precursor [14C]uridine into RNA P388 cell lines; format: functional, cell-based; conditions: Mus musculus
Rattus norvegicus [21] = species: Rattus norvegicus; experiment: Percent of the SAD glucuronide and/or sulfate isolated from incubation mixture containing tumor cell homogenate(T) after 8.0, 10.5 min.; format: functional; procedure, shortened: as §1
Rattus norvegicus [22] = species: Rattus norvegicus; experiment: DNA-cleaving ability expressed as % of closed circular pBR322 DNA cleaved […] conc 50 uM; format: functional; procedure, shortened: as §4
MC-38 [23] = experiment: Mean survival time of treated / untreated group x100. (number of over 100-day survivors/number of total mice in the group) at a dose 0.60 mg/kg; format: functional, Mus musculus; conditions: dose 0.6 mg/kg
Procedure, shortened: (§6)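 CDF1 mice were implanted sc on day 0 with colon 38 adenocarcinoma fragments (70 mg) and given iv drug on days 1, 5 and 9. %T/C = median survival of treated / untreated × 100. Number of mice surviving over 100 days / group total is given in parentheses.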

P388 (Mus musculus) [24] = experiment: Percent of the unidentified metabolites isolated from incubation mixture containing tumor cell homogenate(T)
HT-29 [25] = experiment: 50% inhibition of incorporationf precursor [3H]thymidine into RNA HT-29 cell lines; format: functional, cell-based; conditions: Homo sapiens, HT-29, 2 h; in the assay text read “[14C]uridine” for “[3H]thymidine”
Procedure, shortened: (§7)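 HT-29 colon carcinoma monolayers, 10^4 cells per well, five wells per concentration. Drug exposure lasted 2 h, with [³H]thymidine and [2-¹⁴C]uridine (0.5 μCi each) added for the last hour. Cells were washed, trypsinized, counted and precipitated onto glass-fiber filters with 10% TCA. Acid-precipitable radioactivity was measured. IC50 is the concentration inhibiting 50% of incorporation; data are averages of replicate experiments.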

P388 [26] = experiment: Antitumor activity in P388/ADR (adriamycin resistant), in male BDF1 mice measured as optimal dose
Rattus norvegicus [27] = species: Rattus norvegicus; experiment: Percent of the protein conjugates isolated from incubation mixture containing tumor cell homogenate(T); format: functional; procedure, shortened: as §1
Rattus norvegicus [28] = species: Rattus norvegicus; experiment: The formation of adrenochrome from epinephrine in the absence of SOD(super oxide dismutase); format: functional; procedure, shortened: as §2
HT-29 [29] = experiment: 50% inhibition of incorporationf precursor [3H]thymidine into DNA HT-29 cell lines; format: functional, cell-based; conditions: Homo sapiens, HT-29, 2 h; procedure, shortened: as §7
MC-38 [30] = experiment: Mean survival time of treated / untreated group x100. (number of over 100-day survivors/number of total mice in the group) at a dose 1.20 mg/kg; format: functional, Mus musculus; conditions: dose 1.2 mg/kg; procedure, shortened: as §6
MC-38 [31] = experiment: Mean survival time of treated / untreated group x100. (number of over 100-day survivors/number of total mice in the group) at a dose 0.30 mg/kg; format: functional, Mus musculus; conditions: dose 0.3 mg/kg; procedure, shortened: as §6
MC-38 [32] = experiment: Number of toxic deaths/number of mice in a group of non tumored mice treated in parallel with the tumor-bearing mice and observed for 100 days at a dose of 0.60 mg/ kg; value given as 0/9; format: functional, Mus musculus; procedure, shortened: as §5

## Cc1c2oc3c(C)c(O)c(N)c(C(=O)N[C@@H]4C(=O)N[C@H](C(C)C)C(=O)N5CCC[C@H]5C(=O)N(C)CC(=O)N(C)[C@@H](C(C)C)C(=O)O[C@@H]4C)c3nc-2c(C(=O)N[C@@H]2C(=O)N[C@H](C(C)C)C(=O)N3CCC[C@H]3C(=O)N(C)CC(=O)N(C)[C@@H](C(C)C)C(=O)O[C@@H]2C)c(N)c1=O
Rattus norvegicus [1]
  Activity: 15%
Rattus norvegicus [2]
  Adrenochrome formation: Inhibited
pBR322 plasmid DNA
  Activity: 50%
B16 [3]
  ILS: 96%
Rattus norvegicus [4]
  Activity: 50%
Rattus norvegicus [5]
  Activity: 65%
Rattus norvegicus [6]
  NADPH oxidation (nM min-1 (mg of protein)-1): 64.3
Rattus norvegicus [7]
  Activity: 20%
B16 [8]
  MST: 57
MC-38 [9]
  inhibition in vivo at 1.2 mg/kg: 99%
Rattus norvegicus [10]
  Activity: 15%
MC-38 [11]
  inhibition in vivo at 0.3 mg/kg: 95%
P388 [12]
  optimal dose: 0.6 mg/kg
P388 (Mus musculus) [13]
  Activity: 30%
MC-38 [14]
  Toxic deaths: 4
MC-38 [15]
  Toxic deaths: 0
[16]
  Activity: 35%
P388 [17]
  IC50: 12 nM
MC-38 [18]
  inhibition in vivo at 0.6 mg/kg: 97%
P388 (Mus musculus) [19]
  Activity: 7.5%
P388 [20]
  IC50: 15 nM
Rattus norvegicus [21]
  Activity: 47%
Rattus norvegicus [22]
  Activity: 50%
MC-38 [23]
  T/C: 278%
P388 (Mus musculus) [24]
  Activity: 10%
HT-29 [25]
  IC50: 55 nM
P388 [26]
  optimal dose: 1.2 mg/kg
Rattus norvegicus [27]
  Activity: 5.5%
Rattus norvegicus [28]
  Adrenochrome formation: 19.3 nM min-1 (mg of protein)-1
HT-29 [29]
  IC50: 70 nM
MC-38 [30]
  T/C: 211%
MC-38 [31]
  T/C: 278%
MC-38 [32]
  Toxic deaths: 0
